In ChEMBL document CHEMBL1148810, “Design, synthesis, and preliminary pharmacological evaluation of new quinoline derivatives as nicotinic ligands” (J Med Chem, 2007):
Calls of active or inactive are those of the source.

How the values were obtained:
Mus musculus = assay: Analgesic activity in mouse at 5 mg/kg, ip by hot plate test […]; type: functional, organism-based; design: dose 5 mg/kg
Method in brief: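 Mice were placed on a stainless steel surface held at 52.5 ± 0.1 °C, and dosing was i.p. at 5 mg/kg. Paw-licking latency (s) was timed by stopwatch before and 15, 30, 45 and 60 min after dosing. Mice with pretest scores below 12 or above 18 s were excluded, and the cutoff was 45 s. Ten mice per group; mean ± SEM.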

[1] = target: T1, Neuronal acetylcholine receptor; alpha4/beta2 (Rattus norvegicus, UniProt P09483+P12390); assay: Displacement of [3H]cytisine from alpha-4-beta-2 nAChR in rat cerebral cortex; type: tissue-based
Method in brief: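 Rat cerebral cortex membranes labelled with [³H]-cytisine, which marks α4β2* receptors. Compounds were tested for displacement up to 10 µM, with amines used as oxalate salts. Ki values were determined.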

[2] = target: Neuronal acetylcholine receptor subunit alpha-7 (Rattus norvegicus, UniProt Q05941); assay: Displacement of [3H]alpha-bungarotoxin from alpha-7 nAChR in rat cerebral cortex; type: tissue-based
[3] = target: T1, Neuronal acetylcholine receptor; alpha4/beta2; assay: Displacement of [3H]epibatidine from alpha-4-beta-2 nAChR in rat cerebral cortex; type: tissue-based
Method in brief: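 Rat cerebral cortex was used in competition binding against [³H]-epibatidine, with amines tested as oxalate salts. Ki values were derived, and subtype selectivity was taken from comparison with Ki values obtained on the same tissue.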

Sequence of Neuronal acetylcholine receptor subunit alpha-7 (Q05941 whole entry): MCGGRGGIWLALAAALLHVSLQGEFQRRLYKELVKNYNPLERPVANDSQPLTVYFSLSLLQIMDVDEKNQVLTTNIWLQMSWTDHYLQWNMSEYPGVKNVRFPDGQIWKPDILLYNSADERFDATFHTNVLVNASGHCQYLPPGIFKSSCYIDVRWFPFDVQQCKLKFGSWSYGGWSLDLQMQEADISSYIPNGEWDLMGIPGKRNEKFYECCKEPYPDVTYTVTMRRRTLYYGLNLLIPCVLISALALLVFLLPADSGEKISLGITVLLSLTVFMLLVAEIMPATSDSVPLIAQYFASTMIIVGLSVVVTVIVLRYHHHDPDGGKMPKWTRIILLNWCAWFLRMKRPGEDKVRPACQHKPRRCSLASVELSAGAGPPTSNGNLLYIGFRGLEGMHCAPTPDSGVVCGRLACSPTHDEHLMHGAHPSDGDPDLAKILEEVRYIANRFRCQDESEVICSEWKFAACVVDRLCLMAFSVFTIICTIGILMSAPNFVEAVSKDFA
T1 sequence (P09483 whole entry): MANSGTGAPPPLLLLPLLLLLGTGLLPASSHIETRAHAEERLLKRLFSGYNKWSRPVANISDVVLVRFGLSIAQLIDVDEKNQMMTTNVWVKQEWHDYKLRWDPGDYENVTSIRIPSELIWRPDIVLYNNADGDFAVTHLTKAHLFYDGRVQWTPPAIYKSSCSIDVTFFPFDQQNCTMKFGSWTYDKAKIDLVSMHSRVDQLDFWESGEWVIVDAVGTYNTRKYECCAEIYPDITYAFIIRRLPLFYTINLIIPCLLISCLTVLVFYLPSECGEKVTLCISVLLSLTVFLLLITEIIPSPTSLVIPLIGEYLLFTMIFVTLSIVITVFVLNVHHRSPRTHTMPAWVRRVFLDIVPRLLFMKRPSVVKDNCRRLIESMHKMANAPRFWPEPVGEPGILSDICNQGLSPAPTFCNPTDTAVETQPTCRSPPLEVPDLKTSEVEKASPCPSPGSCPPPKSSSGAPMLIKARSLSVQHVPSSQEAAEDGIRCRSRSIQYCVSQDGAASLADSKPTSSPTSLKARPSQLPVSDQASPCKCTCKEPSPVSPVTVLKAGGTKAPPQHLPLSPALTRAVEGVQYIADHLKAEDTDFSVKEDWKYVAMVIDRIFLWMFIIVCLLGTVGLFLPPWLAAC
T1 sequence (P12390 whole entry): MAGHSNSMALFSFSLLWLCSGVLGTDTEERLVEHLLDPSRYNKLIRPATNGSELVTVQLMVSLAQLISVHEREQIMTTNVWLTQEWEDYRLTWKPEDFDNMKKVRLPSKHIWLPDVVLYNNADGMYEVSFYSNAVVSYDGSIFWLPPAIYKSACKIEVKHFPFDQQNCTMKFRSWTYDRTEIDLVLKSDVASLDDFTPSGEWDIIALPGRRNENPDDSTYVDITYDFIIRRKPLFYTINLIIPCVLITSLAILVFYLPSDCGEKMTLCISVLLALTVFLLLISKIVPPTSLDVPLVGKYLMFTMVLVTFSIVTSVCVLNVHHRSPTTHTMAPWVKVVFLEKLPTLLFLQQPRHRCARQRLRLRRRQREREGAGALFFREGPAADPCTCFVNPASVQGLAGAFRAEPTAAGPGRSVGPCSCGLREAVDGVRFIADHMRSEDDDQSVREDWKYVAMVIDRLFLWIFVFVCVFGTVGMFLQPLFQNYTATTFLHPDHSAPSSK

| SMILES | Activity (Mus musculus) | Ki [1] [nM] | Ki [2] [nM] | Ki [3] [nM] |
| --- | --- | --- | --- | --- |
| C[N+]1(C)CCCC1c1ccc2ncccc2c1 (racemic) | Dose-dependent effect | 45 |  |  |
| C[N+]1(C)CCC[C@H]1c1ccc2ncccc2c1 | Active | 16 | 1570 | 42 |
| C[N+]1(C)CCC[C@@H]1c1ccc2ncccc2c1 |  | 220 | 90 | 1400 |
| CN1CCC[C@H]1c1ccc2ncccc2c1 |  | 90 | 42000 | 124 |
| CN1CCCC1c1ccc2ncccc2c1 (racemic) | Dose-dependent effect | 132 |  |  |
| C[N+](C)(C)CCC#Cc1ccc2ncccc2c1 |  |  | 142 | 6800 |
| CN1CCC[C@@H]1c1ccc2ncccc2c1 |  | 1950 | 8100 | 2100 |
